# Assay results as given in PubChem BioAssay.
# Calls of active or inactive are those of the source.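 The calls were made as follows, unless noted: active = viability at or below 10% of carrier control in both of two separate runs; inconclusive = viability at or below 10% in only one of the two runs; inactive = the rest.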
# Columns and labels:
# [1] = reducers of endogenous Her2 protein level, primary screen, SKBR3 breast tumor cells, AlphaScreen, ATP viability (AID 461;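 active = Her2 level under about 52% in both replicate screens, with viability over 70% of control, limit read from the data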;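 as to Her2 level: lower value means less Her2 protein in the cells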;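 as to viability: percent of carrier control wells set as 100% viability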); settings: 18-24 h, measured here: SKBR3 viability, ATP luminescence, at 10 µM
# [2] = molecular target: Receptor tyrosine-protein kinase erbB-2 (Homo sapiens) (UniProt P04626); experiment: as above; settings: 18-24 h, at 10 µM, stronger effect = lower value
# [3] = SK-BR-3 cell growth inhibitors, pilot screen, 24 h, human (AID 572); settings: SK-BR-3 viability, CellTiter-Glo luminescence, at 10 µM, stronger effect = lower value;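 also: compound exposure lasted between 18 and 24 h rather than exactly 24 h; 100% = carrier-treated control wells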
# [4] = HUVEC growth inhibition – cell-based, human, primary screen (AID 575;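 active = viability at or below 30% in both replicate assays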;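 also: 100% = median of untreated cell wells with 0.1% DMSO on each plate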); settings: HUVEC proliferation, CellTiter-Glo luminescence, 72 h; at 10 µM; stronger effect = lower value
# Summary of the method: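 System – primary HUVEC, no more than 12 passages · Medium – Low-serum (2% FBS) EBM, supplemented · Times – 72 h exposure, 37 °C, 5% CO2, 30 min RT equilibration · Measured by – luminescent ATP assay · Read-out – % viability relative to median vehicle-well signal on each plate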
# [5] = growth inhibitors of H69AR lung tumor, primary screen, human, duplicate replicates (AID 580;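 active = viability at or under a set limit in both replicates, limit being median viability minus 3 SD, cut at about 48% in these data, passing the limit was not always enough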;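 also: 100% = mean luminescence of untreated wells and 0% = no signal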); settings: H69AR lung tumor cells viability, ATP luminescence, 72 h; at 10 µM; stronger effect = lower value
# [6] = reversal of MRP1-mediated doxorubicin resistance, pilot screen, H69AR cells, doxorubicin co-treatment (AID 601;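 active = viability loss from added drug above about 55%, and viability with drug at most 40%, in both replicates, limit read from the data, passing the limit was not always enough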); settings: CellTiter-Glo, 72 h, at 10 µM; for differential viability (reversal): stronger effect = higher value
# [7] = 384-well plate pilot, post-Golgi transport modulator project, inhibition of yeast transport mutant growth (AID 636; in the data active = inhibition above about 31%); settings: absorbance 615 nm, about 18 h, stronger effect = higher value
# [8] = growth suppression of yeast trafficking mutant, preliminary HTS, modulators of trafficking downstream of Golgi apparatus project, 1536-format plate, OD 615 nm (AID 637; in the data active = inhibition above about 30%); settings: yeast transport mutant growth, absorbance 615 nm, 18 h; stronger effect = higher value
# [9] = H69AR cells + 2 uM doxorubicin, measured here: viability with 2 uM doxorubicin, stronger effect = lower value
# [10] = H69AR cells, compound alone cytotoxicity
# Chain of Receptor tyrosine-protein kinase erbB-2 (Homo sapiens) (P04626 whole entry, looked up): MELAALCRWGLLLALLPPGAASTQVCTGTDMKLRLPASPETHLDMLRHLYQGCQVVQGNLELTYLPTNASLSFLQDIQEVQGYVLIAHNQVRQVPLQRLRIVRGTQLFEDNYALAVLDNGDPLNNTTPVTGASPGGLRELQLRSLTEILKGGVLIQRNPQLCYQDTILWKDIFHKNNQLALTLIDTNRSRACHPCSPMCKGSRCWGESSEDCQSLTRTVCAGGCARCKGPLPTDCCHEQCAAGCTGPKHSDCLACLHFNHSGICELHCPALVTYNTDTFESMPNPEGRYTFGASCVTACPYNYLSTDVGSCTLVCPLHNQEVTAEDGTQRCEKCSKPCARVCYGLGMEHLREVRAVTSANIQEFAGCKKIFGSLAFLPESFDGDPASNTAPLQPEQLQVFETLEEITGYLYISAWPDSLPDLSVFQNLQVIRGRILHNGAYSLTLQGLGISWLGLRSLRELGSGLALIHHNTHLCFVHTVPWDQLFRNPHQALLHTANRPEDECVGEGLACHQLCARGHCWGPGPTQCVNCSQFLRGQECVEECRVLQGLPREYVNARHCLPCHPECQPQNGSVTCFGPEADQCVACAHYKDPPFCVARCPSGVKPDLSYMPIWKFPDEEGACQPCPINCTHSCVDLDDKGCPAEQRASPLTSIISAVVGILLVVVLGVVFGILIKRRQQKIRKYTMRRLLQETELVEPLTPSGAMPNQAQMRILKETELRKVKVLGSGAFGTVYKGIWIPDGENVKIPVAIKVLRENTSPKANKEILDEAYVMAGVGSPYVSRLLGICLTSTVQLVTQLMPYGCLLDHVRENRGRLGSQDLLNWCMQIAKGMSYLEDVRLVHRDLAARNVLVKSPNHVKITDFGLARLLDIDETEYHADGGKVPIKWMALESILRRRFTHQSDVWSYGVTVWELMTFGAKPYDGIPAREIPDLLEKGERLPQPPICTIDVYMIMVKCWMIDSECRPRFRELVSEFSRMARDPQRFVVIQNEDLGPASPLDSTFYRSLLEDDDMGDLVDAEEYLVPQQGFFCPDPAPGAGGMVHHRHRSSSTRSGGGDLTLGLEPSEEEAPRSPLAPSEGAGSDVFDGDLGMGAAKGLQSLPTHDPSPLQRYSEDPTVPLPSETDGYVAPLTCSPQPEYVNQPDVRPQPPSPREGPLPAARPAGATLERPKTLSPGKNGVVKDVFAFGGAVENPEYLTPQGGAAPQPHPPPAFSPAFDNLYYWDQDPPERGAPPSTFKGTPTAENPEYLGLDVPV
Compound,viability [1] [%],Her2 level [2],viability [3],viability [4],viability [5],differential viability (reversal) ([6]; H69AR cells + 2 uM doxorubicin),"viability [6, 9] [%]","viability [6, 10] [%]",inhibition [7],inhibition [8]
O=C(O)CC1SC(=Nc2cccc(C(F)(F)F)c2)NC1=O (stereo not given),111,94.5% (inactive),111% (inactive),104% (inactive),103% (inactive),9.34% (inactive),93.2,103,-1.45% (inactive),1.29% (inactive)
Cc1ccccc1-n1c(=O)cc(NCc2ccc3c(c2)OCO3)[nH]c1=O,94.5,89.5% (inactive),94.5% (inactive),104% (inactive),103% (inactive),2.75% (inactive),100,103,-2.57% (inactive),1.75% (inactive)
Cc1ccc2c(c1)NC(=O)C(CC(=O)NCCN(CC(C)C)CC(C)C)O2 (stereo not given),88,93% (inactive),88% (inactive),87.3% (inactive),91.6% (inactive),5.71% (inactive),85.8,91.6,2.13% (inactive),-3.28% (inactive)
CCCCCCNC(=O)Cc1c(O)c2ccccc2[nH]c1=O,105,90.5% (inactive),105% (inactive),114% (inactive),94.9% (inactive),14.7% (inactive),80.2,94.9,-5.27% (inactive),7.67% (inactive)
CCNC(=O)COc1ccc(Br)cc1Cl,96,91% (inactive),96% (inactive),92.1% (inactive),93.2% (inactive),-4.36% (inactive),97.6,93.2,-5% (inactive),-1.9% (inactive)
COc1ccc(C(=O)N2CCN(C3CCC(c4ccccc4)CC3)CC2)cc1OC (stereo not given),108,93% (inactive),108% (inactive),95.2% (inactive),83% (inactive),-2.52% (inactive),85.6,83,-4.16% (inactive),-3.67% (inactive)
CSCCC(NC(=O)c1ccco1)C(=O)OC(C)C(=O)NC(=O)NC1CCCCC1 (stereo not given),88,99% (inactive),88% (inactive),96.1% (inactive),111% (inactive),16.1% (inactive),95,111,-3.9% (inactive),8.52% (inactive)
O=C(CSc1nnc(Cn2nnc(-c3ccccc3)n2)n1-c1ccccc1)Nc1ccc(F)cc1,91,82% (inactive),91% (inactive),64.1% (inactive),75.7% (inactive),3.96% (inactive),71.8,75.7,-1.45% (inactive),13.4% (inactive)
Cc1nc(SCCC(=O)O)c2ccccc2n1,98,108% (inactive),98% (inactive),88.4% (inactive),85.9% (inactive),1.88% (inactive),84,85.9,-0.26% (inactive),-0.5% (inactive)
CC(=O)C1=C(O)C(=O)N(Cc2ccco2)C1c1ccc2c(c1)OCO2 (stereo not given),108,84.5% (inactive),108% (inactive),119% (inactive),112% (inactive),7.12% (inactive),105,112,-5.07% (inactive),0.48% (inactive)
COc1cccc(C(=O)OCn2nnc3ccccc3c2=O)c1,88,92.5% (inactive),88% (inactive),108% (inactive),114% (inactive),4.58% (inactive),109,114,-0.13% (inactive),16.5% (inactive)
N#Cc1c(NC(=O)CSc2nc(N)cc(=O)[nH]2)sc2c1CCCCCC2,104,90% (inactive),104% (inactive),59.9% (inactive),91.5% (inactive),5.43% (inactive),86.1,91.5,-0.66% (inactive),-10% (inactive)
CCN(CC)S(=O)(=O)c1ccc2oc(SCc3ccc(F)cc3)nc2c1,93.5,82.5% (inactive),93.5% (inactive),68.5% (inactive),80.1% (inactive),-14.8% (inactive),95,80.1,0.54% (inactive),-0.95% (inactive)
CC(=O)NS(=O)(=O)c1ccc(NC(=O)c2ccccc2F)cc1,72,95% (inactive),72% (inactive),87.3% (inactive),99.4% (inactive),3.83% (inactive),95.5,99.4,0% (inactive),2.33% (inactive)
